Data as given in ChEMBL document CHEMBL3526048, “In vitro metabolism of rivoglitazone, a novel peroxisome proliferator-activated receptor γ agonist, in rat, monkey, and human liver microsomes and freshly isolated hepatocytes” (Drug Metab Dispos, 2011).

Legend:
[1] = Drug metabolism in human hepatocytes assessed as formation of 3-(4-((6-methoxy-1-methyl-1H-benzo[d]imidazol-2-yl)methoxy)phenyl)-2-(methylthio)propanamide at 30 uM after 3 hrs by radio-HPLC/LC-MS/MS analysis in presence of NADPH-generating system/SAM; format: ADME, cell-based, Hepatocyte
[2] = system: Liver microsome; test: Drug metabolism in Sprague-Dawley rat liver microsomes assessed as formation of (2S,3S,4S,5R,6R)-3,4,5-trihydroxy-6-(5-(4-((6-methoxy-1-methyl-1H-benzo[d]imidazol-2-yl)methoxy)benzyl)-2,4-dioxothiazolidin-3-yl)tetrahydro-2H-pyran-2-carboxylic acid at 20 uM after 4 hrs by radio-HPLC/LC-MS/MS analysis in presence of UDPGA and UDPGA/SAM; format: ADME
[3] = biological target: T1, UDP-glucuronosyltransferase 2B4 (Homo sapiens, UniProt P06133); test: (§1) Activity of human UGT2B4 expressed in microsomes isolated from baculovirus infected insect cell assessed as enzyme-mediated (2S,3S,4S,5R,6R)-6-((1-carboxy-2-(4-((6-methoxy-1-methyl-1H-benzo[d]imidazol-2-yl)methoxy)phenyl)ethylthio)carbonylamino)-3,4,5-trihydroxytetrahydro-2H-pyran-2-carboxylic acid formation at 20 uM after 4 hrs by radio-HPLC/LC-MS/MS analysis in presence of UDPGA; format: ADME
T1 sequence (P06133 whole entry): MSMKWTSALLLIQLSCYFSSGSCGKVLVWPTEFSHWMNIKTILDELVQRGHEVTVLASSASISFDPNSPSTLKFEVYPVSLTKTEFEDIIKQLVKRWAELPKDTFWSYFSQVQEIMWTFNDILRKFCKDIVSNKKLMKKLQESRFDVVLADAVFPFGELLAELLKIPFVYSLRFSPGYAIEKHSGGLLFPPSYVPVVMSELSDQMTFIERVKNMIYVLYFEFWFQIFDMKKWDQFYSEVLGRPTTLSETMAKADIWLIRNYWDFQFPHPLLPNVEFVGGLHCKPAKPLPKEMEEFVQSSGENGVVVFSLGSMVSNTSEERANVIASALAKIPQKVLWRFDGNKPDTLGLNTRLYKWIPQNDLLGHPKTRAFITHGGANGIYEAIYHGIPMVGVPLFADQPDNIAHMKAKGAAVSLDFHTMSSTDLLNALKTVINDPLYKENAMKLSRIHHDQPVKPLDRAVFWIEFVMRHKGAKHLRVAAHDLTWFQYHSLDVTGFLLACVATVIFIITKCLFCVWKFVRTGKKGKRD

[4] = biological target: T2, UDP-glucuronosyltransferase 1A8 (Homo sapiens, UniProt Q9HAW9); test: as §1, with “UGT1A8” for “UGT2B4”; format: ADME
T2 sequence (Q9HAW9 whole entry): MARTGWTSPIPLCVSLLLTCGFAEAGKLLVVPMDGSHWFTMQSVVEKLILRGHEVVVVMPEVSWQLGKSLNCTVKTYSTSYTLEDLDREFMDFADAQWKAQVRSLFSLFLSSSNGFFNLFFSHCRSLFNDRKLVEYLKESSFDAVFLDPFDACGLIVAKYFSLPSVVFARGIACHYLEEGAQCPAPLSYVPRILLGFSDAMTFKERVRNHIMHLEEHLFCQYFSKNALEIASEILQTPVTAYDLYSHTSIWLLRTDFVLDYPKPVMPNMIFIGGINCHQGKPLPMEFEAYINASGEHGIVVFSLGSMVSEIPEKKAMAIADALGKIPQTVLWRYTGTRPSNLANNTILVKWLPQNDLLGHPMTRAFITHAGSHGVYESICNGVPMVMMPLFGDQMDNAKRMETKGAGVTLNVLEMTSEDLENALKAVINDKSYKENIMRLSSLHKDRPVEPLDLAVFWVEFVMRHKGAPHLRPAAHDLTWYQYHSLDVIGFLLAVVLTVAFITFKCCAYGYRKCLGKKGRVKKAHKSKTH

[5] = biological target: Cytochrome P450 2C19 (Homo sapiens, UniProt P33261); test: Activity of human CYP2C19 expressed in microsomes isolated from baculovirus infected insect cell assessed as enzyme-mediated 3-(4-((6-methoxy-1-methyl-1H-benzo[d]imidazol-2-yl)methoxy)phenyl)-2-(methylthio)propanoic acid formation at 20 uM after 2 hrs by radio-HPLC/LC-MS/MS analysis in presence of NADPH-generating system/SAM and UDPGA/SAM; format: ADME
[6] = biological target: T3, Cytochrome P450 2C8 (Homo sapiens, UniProt P10632); test: (§2) Activity of human CYP2C8 expressed in microsomes isolated from baculovirus infected insect cell assessed as enzyme-mediated 2-amino-3-((1-carboxy-2-(4-((6-methoxy-1-methyl-1H-benzo[d]imidazol-2-yl)methoxy)phenyl)ethyl)disulfanyl)propanoic acid formation at 20 uM after 2 hrs by radio-HPLC/LC-MS/MS analysis; format: ADME
T3 sequence (P10632 whole entry): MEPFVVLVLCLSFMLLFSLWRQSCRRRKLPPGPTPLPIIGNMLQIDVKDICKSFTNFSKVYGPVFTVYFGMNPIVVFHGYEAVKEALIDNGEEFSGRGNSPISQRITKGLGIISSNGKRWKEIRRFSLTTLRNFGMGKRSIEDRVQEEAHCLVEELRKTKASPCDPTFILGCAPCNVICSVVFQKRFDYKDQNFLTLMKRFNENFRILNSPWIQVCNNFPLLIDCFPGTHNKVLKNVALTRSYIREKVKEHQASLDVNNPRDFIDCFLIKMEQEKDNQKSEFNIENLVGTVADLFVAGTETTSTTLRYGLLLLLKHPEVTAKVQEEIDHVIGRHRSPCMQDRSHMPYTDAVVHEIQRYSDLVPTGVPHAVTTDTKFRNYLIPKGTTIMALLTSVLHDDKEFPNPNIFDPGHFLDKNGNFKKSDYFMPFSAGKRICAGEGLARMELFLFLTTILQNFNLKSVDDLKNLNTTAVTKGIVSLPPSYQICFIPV
Method in brief: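 Baculovirus/insect-cell microsomes expressing single human CYPs, 1 mg/ml protein, with 50 mM potassium phosphate (pH 7.4) or 100 mM Tris-HCl (pH 7.5). NADPH-generating system: 2 mM NADP⁺, 20 mM glucose 6-phosphate, 2 units/ml G6PDH, 10 mM MgCl₂. [¹⁴C]rivoglitazone at 20 μM, 2 h at 37°C with shaking. Control used insect-cell control supersomes. Stopped with acetonitrile; supernatant concentrated under nitrogen; metabolites analysed by radio-HPLC, LC-MS and LC-MS/MS.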

[7] = biological target: Cytochrome P450 3A5 (Homo sapiens, UniProt P20815); test: as §2, with “CYP3A5” for “CYP2C8”; format: ADME
Method in brief: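 Baculovirus-insect-cell microsomes expressing the human CYP (1 mg/ml protein) were incubated with [14C]rivoglitazone (20 μM) in 50 mM potassium phosphate (pH 7.4) or 100 mM Tris-HCl (pH 7.5) with an NADPH-generating system (2 mM NADP+, 20 mM glucose 6-phosphate, 2 units/ml G6PDH, 10 mM MgCl2) for 2 h at 37°C. Insect-cell control supersomes served as the control. Reactions were stopped with acetonitrile, and the concentrated supernatants were analysed by radio-HPLC, LC-MS and LC-MS/MS.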

[8] = system: Liver microsome; test: Drug metabolism in Sprague-Dawley rat liver microsomes assessed as formation of 5-(4-((6-hydroxy-1-methyl-1H-benzo[d]imidazol-2-yl)methoxy)benzyl)thiazolidine-2,4-dione at 20 uM after 2 hrs by radio-HPLC/LC-MS/MS analysis in presence of NADPH-generating system and NADPH-generating system/SAM; format: ADME

Chain of Cytochrome P450 3A5 (P20815 whole entry): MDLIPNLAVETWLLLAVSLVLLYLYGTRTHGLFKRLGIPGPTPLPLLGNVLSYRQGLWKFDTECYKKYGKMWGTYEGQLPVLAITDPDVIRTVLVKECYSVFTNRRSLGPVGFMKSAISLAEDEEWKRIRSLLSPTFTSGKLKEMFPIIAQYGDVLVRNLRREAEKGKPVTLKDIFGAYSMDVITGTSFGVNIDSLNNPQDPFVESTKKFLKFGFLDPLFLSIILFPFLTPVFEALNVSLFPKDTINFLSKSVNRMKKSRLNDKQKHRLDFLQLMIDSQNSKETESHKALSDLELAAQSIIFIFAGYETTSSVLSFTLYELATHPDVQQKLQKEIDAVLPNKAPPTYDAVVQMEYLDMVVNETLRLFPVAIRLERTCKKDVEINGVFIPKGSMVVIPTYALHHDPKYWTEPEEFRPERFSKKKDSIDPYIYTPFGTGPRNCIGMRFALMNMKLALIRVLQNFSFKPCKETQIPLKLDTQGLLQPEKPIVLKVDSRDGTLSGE
Chain of Cytochrome P450 2C19 (P33261 whole entry): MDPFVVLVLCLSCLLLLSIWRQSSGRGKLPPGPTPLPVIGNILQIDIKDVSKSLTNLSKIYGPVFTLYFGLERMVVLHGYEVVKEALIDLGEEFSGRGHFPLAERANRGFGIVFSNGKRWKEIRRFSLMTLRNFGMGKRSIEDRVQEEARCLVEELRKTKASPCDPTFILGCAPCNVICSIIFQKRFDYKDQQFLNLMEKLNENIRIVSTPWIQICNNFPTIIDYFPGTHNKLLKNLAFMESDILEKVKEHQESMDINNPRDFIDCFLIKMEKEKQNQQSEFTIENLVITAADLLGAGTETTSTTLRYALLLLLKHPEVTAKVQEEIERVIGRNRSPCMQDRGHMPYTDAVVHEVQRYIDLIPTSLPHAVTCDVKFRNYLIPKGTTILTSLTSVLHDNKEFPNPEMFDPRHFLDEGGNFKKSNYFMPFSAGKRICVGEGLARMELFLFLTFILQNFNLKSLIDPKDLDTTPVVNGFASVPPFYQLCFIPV

Drug metabolism [1]: metabolite_detected | Drug metabolism [2]: metabolite_detected | Drug metabolism [3]: metabolite_not_detected | Drug metabolism [4]: metabolite_not_detected | Drug metabolism [5]: metabolite_not_detected | Drug metabolism [6]: metabolite_not_detected | Drug metabolism [7]: metabolite_not_detected | Drug metabolism [8]: metabolite_detected
Structure (SMILES): COc1ccc2nc(COc3ccc(C[14CH]4SC(=O)NC4=O)cc3)n(C)c2c1.Cl (racemic)
